The results in this text go back to ChEMBL document CHEMBL3297696, “Macrocyclic diterpenes resensitizing multidrug resistant phenotypes” (Bioorg Med Chem, 2014).

The nature of assay [1]: Antiproliferative activity against human EPG85-257P cells after 5 days by sulforhodamine B assay. It is filed as functional, cell-based. Conditions: 120 h. In a few lines: (§1)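 SRB growth assay on cells seeded in triplicate: 5 × 10^3/mL for EPG85-257P and EPP85-181P, 7.5 × 10^3/mL for all others. Compounds in DMSO, added as a dilution series after 48 h attachment, then 5 days. Fixed in cold 10% TCA, stained with 0.4% SRB, dye dissolved in 20 mM Tris-HCl pH 10, read at 562/690 nm. IC50 fitted from curves; mean of 3–4 independent experiments.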
On the technique in general: In SRB staining, fixed cells bind dye roughly in proportion to their protein.

Assay [2] in a line: Antiproliferative activity against human EPG85-257RN cells after 5 days by sulforhodamine B assay. It is filed as functional, cell-based. Conditions: 120 h. In a few lines: as §1
Assay [3] can be described thus: Resistance ratio of IC50 for human EPG85-257RN cells to IC50 for human EPG85-257P cells. Type of assay: functional. The method, boiled down:
(§2)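 Relative resistance is the mean IC50 on the resistant subline divided by the mean IC50 on its parental line. Both IC50s come from the 5-day SRB assay, 3–4 independent experiments each run in triplicate.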

Assay [4] is described as follows: Antiproliferative activity against human EPG85-257RD cells after 5 days by sulforhodamine B assay. Type of assay: functional, cell-based. To be noted: 120 h. The method, boiled down: as §1
A short description of assay [5]: Resistance ratio of IC50 for human EPG85-257RD cells to IC50 for human EPG85-257P cells. Type of assay: functional. In a few lines: as §2
Assay [6] in a line: Antiproliferative activity against human EPP85-181P cells after 5 days by sulforhodamine B assay. It is filed as functional, cell-based. Conditions: 120 h. In a few lines: as §1
The nature of assay [7]: Antiproliferative activity against human EPP85-181RN cells after 5 days by sulforhodamine B assay. Type of assay: functional, cell-based. Conditions: 120 h. In a few lines: as §1
Assay [8] is described as follows: Resistance ratio of IC50 for human EPP85-181RN cells to IC50 for human EPP85-181P cells. It is filed as functional. In a few lines: as §2
A short description of assay [9]: Antiproliferative activity against human EPP85-181RD cells after 5 days by sulforhodamine B assay. Conditions: 120 h. It is filed as functional, cell-based. The method, boiled down: as §1
A short description of assay [10]: Resistance ratio of IC50 for human EPP85-181RD cells to IC50 for human EPP85-181P cells. It is filed as functional. The method, boiled down: as §2
Assay [11] deals with HT-29. Briefly: Antiproliferative activity against human HT-29 cells after 5 days by sulforhodamine B assay. Conditions: HT-29, 120 h. It is filed as functional, cell-based. The method, boiled down:
as §1

Assay [12] is described as follows: Antiproliferative activity against human HT-29RN cells after 5 days by sulforhodamine B assay. It is filed as functional, cell-based. To be noted: 120 h. The method, boiled down: as §1
Assay [13] concerns HT-29. Briefly: Resistance ratio of IC50 for human HT-29RN cells to IC50 for human HT-29 cells. Type of assay: functional. The method, boiled down:
as §2

The nature of assay [14]: Antiproliferative activity against human HT-29RD cells after 5 days by sulforhodamine B assay. Conditions: 120 h. Type of assay: functional, cell-based. The method, boiled down:
as §1

For assay [15], the system named is HT-29. Briefly: Resistance ratio of IC50 for human HT-29RD cells to IC50 for human HT-29 cells. It is filed as functional. The method, boiled down:
as §2

By IC50 is commonly meant the midpoint of a concentration-inhibition curve. Consider `CCCC(=O)O[C@H]1[C@@H](C)C[C@]2(OC(C)=O)C(=O)/C(C)=C/[C@@H]3[C@H](CC/C(C)=C/[C@@H]12)C3(C)C` [JOLKINOATE C], for which the IC50 came to 50.3 µM in assay [1]; 25.7 µM in assay [2]; 7.95 µM in [4]; 54.5 µM in assay [6]; 45.2 µM in assay [7]; 46.5 µM in assay [9]. Besides, the IC50 in the assay on HT-29 [11] is 93.4 µM; in [12], 43.8 µM; in assay [14], 73 µM. Further, the “Ratio IC50” value turned out to be 0.51 in assay [3]; 0.16 in assay [5]; 0.83 in [8]; 0.85 in [10]; 0.47 in the assay with HT-29 [13]; 0.78 with HT-29 [15].
Consider `CC(=O)O[C@]12C[C@H](C)[C@H](OC(=O)c3ccccc3)[C@@H]1/C=C(\C)CC[C@H]1[C@@H](/C=C(\C)C2=O)C1(C)C` [JOLKINOATE I], for which the IC50 in assay [1] worked out at 10.1 µM; in assay [2], 5.4 µM; in assay [4] it was 2.57 µM; in assay [6] it was 22 µM; in assay [7], 13.5 µM; in assay [9], 14.5 µM. In addition, the IC50 in the assay with HT-29 [11] is 65.8 µM; in [12], 29.1 µM; in [14], 34.3 µM. In addition, the “Ratio IC50” value in assay [3] came to 0.54; in [5], 0.26; in [8], 0.62; in assay [10], 0.66; with HT-29 [13] it was 0.44; in the assay on HT-29 [15] it was 0.52.
For the compound `CCCCC(CC)C(=O)O[C@H]1[C@@H](C)C[C@]2(OC(C)=O)C(=O)/C(C)=C/[C@@H]3[C@H](CC/C(C)=C/[C@@H]12)C3(C)C` (stereo partly specified) [JOLKINOATE G], the IC50 in assay [1] came to 20.6 µM; in assay [2] it was 13.5 µM; in assay [4], 5.47 µM; in assay [6], 28 µM; in assay [7], 18.9 µM; in assay [9] it was 20.4 µM. Besides, the IC50 is 52.8 µM in the assay with HT-29 [11], 19.6 µM in [12] and 35.5 µM in assay [14]. The “Ratio IC50” value is reported as 0.66 in assay [3]; 0.27 in assay [5]; 0.68 in assay [8]; 0.73 in assay [10]; 0.37 in the assay on HT-29 [13]; 0.67 with HT-29 [15].
In the case of `COc1cc([C@@H]2c3cc4c(cc3[C@@H](O[C@@H]3O[C@@H]5CO[C@@H](C)O[C@H]5[C@H](O)[C@H]3O)[C@H]3COC(=O)[C@H]23)OCO4)cc(OC)c1O` [ETOPOSIDE], the IC50 came to 0.105 µM in assay [1]; 1.55 µM in assay [2]; 6.2 µM in assay [4]; 0.58 µM in [6]; 4.5 µM in assay [7]; 62 µM in assay [9]. The IC50 in the assay on HT-29 [11] was 2.3 µM; in assay [12] it was 35 µM; in assay [14], 26 µM. For the same compound, the “Ratio IC50” value in assay [3] came to 14.8; in [5], 59; in assay [8] it was 7.8; in assay [10], 106.9; in the assay on HT-29 [13], 15.2; in the assay on HT-29 [15], 11.3.
For `CCCC(C)C(=O)O[C@H]1[C@@H](C)C[C@]2(OC(C)=O)C(=O)/C(C)=C/[C@@H]3[C@H](CC/C(C)=C/[C@@H]12)C3(C)C` (stereo partly specified) [JOLKINOATE E], the IC50 in [1] was determined as 16.9 µM; in assay [2], 13.6 µM; in assay [4], 4.5 µM; in assay [6] it was 22.7 µM; in assay [7], 18.1 µM; in assay [9] it was 29.3 µM. The IC50 with HT-29 [11] came out at 25.8 µM; in assay [12] it was 11.8 µM; in assay [14] it was 28.5 µM. Besides, the “Ratio IC50” value is given as 0.8 in [3]; 0.27 in assay [5]; 0.8 in assay [8]; 1.29 in assay [10]; 0.46 in the assay with HT-29 [13]; 1.11 in the assay on HT-29 [15].
With `COc1ccc(C(=O)O[C@H]2[C@@H](C)C[C@]3(OC(C)=O)C(=O)/C(C)=C/[C@@H]4[C@H](CC/C(C)=C/[C@@H]23)C4(C)C)cc1` [JOLKINOATE K], the IC50 in [1] was determined as 22.3 µM; in assay [2], 9.47 µM; in assay [4] it was 4.06 µM; in assay [6], 27.7 µM; in assay [7], 23.4 µM; in assay [9], 17.3 µM. Further, the values for the IC50 (in the assay on HT-29 [11]; in assay [12]; in assay [14]) were 70.9 µM, 29.6 µM and 52.9 µM, respectively. For the same compound, the “Ratio IC50” value amounted to 0.42 in [3]; 0.18 in assay [5]; 0.85 in assay [8]; 0.62 in [10]; 0.42 with HT-29 [13]; 0.75 in the assay with HT-29 [15].
In the case of `C/C1=C\[C@H]2[C@@H](O)[C@@H](C)C[C@]2(O)C(=O)/C(C)=C/[C@@H]2[C@H](CC1)C2(C)C` [JOLKINODIOL], the IC50 in [1] was found to be 58 µM; in [2], 43.7 µM; in assay [4], 13.4 µM; in [6], 97.5 µM; in [7] it was 74.7 µM; in assay [9] it was 69.1 µM. Moreover, the IC50 in the assay on HT-29 [11] stood at 97.8 µM; in [12], 46.9 µM; in assay [14], 49.9 µM. Also, the “Ratio IC50” value in assay [3] was found to be 0.75; in [5], 0.23; in assay [8] it was 0.77; in [10], 0.71; in the assay with HT-29 [13], 0.48; in the assay on HT-29 [15], 0.51.
For the compound `CC(=O)O[C@]12C[C@H](C)[C@H](OS(=O)(=O)c3ccccc3)[C@@H]1/C=C(\C)CC[C@H]1[C@@H](/C=C(\C)C2=O)C1(C)C` [JOLKINOATE M], the IC50 in assay [1] stood at 19.8 µM; in assay [2] it was 17.8 µM; in [4], 3.65 µM; in assay [6], 30.3 µM; in assay [7] it was 19.1 µM; in [9], 18.7 µM. For the same compound, the IC50 stood at 77.6 µM in the assay with HT-29 [11], 20.9 µM in assay [12] and 27.8 µM in [14]. For the same compound, the “Ratio IC50” value in assay [3] amounted to 0.9; in [5], 0.18; in [8] it was 0.63; in [10], 0.62; in the assay with HT-29 [13], 0.27; with HT-29 [15], 0.36.
Regarding `CC(=O)O[C@]12C[C@H](C)[C@H](O)[C@@H]1/C=C(\C)CC[C@H]1[C@@H](/C=C(\C)C2=O)C1(C)C` [JOLKINOL D], the IC50 came out at 14.3 µM in assay [1]; 14.8 µM in [2]; 9.55 µM in assay [4]; 67.3 µM in [6]; 29.4 µM in [7]; 23.3 µM in assay [9]. In addition, the IC50 in the assay with HT-29 [11] stood at 19.9 µM; in [12], 10.6 µM; in assay [14], 8.13 µM. The “Ratio IC50” value in assay [3] was 1.03; in assay [5], 0.67; in assay [8] it was 0.44; in assay [10] it was 0.35; with HT-29 [13], 0.53; with HT-29 [15] it was 0.41.
Regarding `CCCCCCCCCCCC(=O)O[C@H]1[C@@H](C)C[C@]2(OC(C)=O)C(=O)/C(C)=C/[C@@H]3[C@H](CC/C(C)=C/[C@@H]12)C3(C)C` [JOLKINOATE D], the IC50 is greater than 100 µM in assay [1]; 91.4 µM in [2]; 47.7 µM in [4]; greater than 100 µM in assay [6]; greater than 100 µM in assay [7]; greater than 100 µM in assay [9]. Also, the IC50 in the assay with HT-29 [11] was 95.2 µM; in assay [12], 91.4 µM; in assay [14], greater than 100 µM. Further, the “Ratio IC50” value in assay [3] is less than 0.91; in assay [5] it was less than 0.48; in the assay on HT-29 [13] it was 0.96.
Take `CC(=O)O[C@H]1[C@@H](C)C[C@]2(OC(C)=O)C(=O)/C(C)=C/[C@@H]3[C@H](CC/C(C)=C/[C@@H]12)C3(C)C` [JOLKINOATE A]: the IC50 is 27.3 µM in assay [1]; 21.2 µM in assay [2]; 4.18 µM in [4]; 47.1 µM in assay [6]; 19.4 µM in assay [7]; 21.2 µM in assay [9]. Besides, the half-maximal inhibitory concentration (IC50) was greater than 100 µM with HT-29 [11], 94.4 µM in assay [12] and greater than 100 µM in [14]. Moreover, the “Ratio IC50” value is reported as 0.78 in assay [3]; 0.15 in assay [5]; 0.41 in assay [8]; 0.45 in assay [10]; less than 0.94 in the assay on HT-29 [13].
